Source: PubChem (several laboratories)
Diaph act CS – diaphorase activation or chemical reduction counter-screen; 0.005% of 190,000 active; AID 1229; activation factor at 20 µM; Diaphorase/resazurin coupled assay, resorufin fluorescence, 16 min; hits give high values; 1 = vehicle wells, 0 = NADH-free wells;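 active means diaphorase activity raised at least twofold by the compound at 20 µM; inactive means activation factor below 2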
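test system = bacterial diaphorase enzyme (C. kluyveri) | quantity = enzyme 0.07 U/mL final | reagent = NADH substrate 0.114 mM plus resazurin dye 0.1 mM, final | incubation = 16 min enzyme reaction, ambient temperature | buffer or medium = HEPES pH 7.4 buffer with MgCl2 and Tween 20 | signal = fluorescence of resorufin, 544 nm excitation, 590 nm emission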
PfGluPho inh – PfG6PD (Plasmodium falciparum) enzyme inhibition; AID 504690; 0.78% of 350,000 active; PfGluPho enzyme, NADPH resazurin-diaphorase fluorescence; inhibition, % at 20 µM;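 active means inhibition reaching at least a set limit at 20 µM in the primary screen, cut at about 59% in these data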;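 further: 0% = DMSO wells with substrate and 100% = DMSO wells lacking glucose-6-phosphate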
Diaphorase inh – inhibits diaphorase or chemically oxidizes, flagging diaphorase assay artifacts. diaphorase resazurin-to-resorufin fluorescence, NADH, 16 min; bacterial (C. kluyveri) enzyme, not human. inhibition, % at 20 µM. 0.69% of 190,000 active;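 active means primary screen inhibition at 20 µM above a set limit, cut at about 50% in these data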;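 further: plate controls were DMSO with full reaction for no effect and wells lacking NADH for full effect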
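Assay system: diaphorase enzyme from Clostridium kluyveri; Input: enzyme working solution with 0.14 U/mL diaphorase; Timing: 16 min at room temperature; Technique: resorufin fluorescence, excitation 544 nm, emission 590 nm; Benchmarks: positive control minus NADH, DMSO neutral control.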
HKDC1 inhibitor – blocks human hexokinase HKDC1 activity; Q2TB90; recombinant HKDC1, G6PDH/diaphorase resazurin coupled fluorescence; inhibition, % at 20 µM; 0.16% of 340,000 active;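 active means inhibition above about 35% when tested at 20 µM, limit read from the data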;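 further: plate controls were DMSO wells with enzyme for no effect and DMSO wells lacking enzyme for full effect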
Target sequence (Q2TB90 whole entry, looked up): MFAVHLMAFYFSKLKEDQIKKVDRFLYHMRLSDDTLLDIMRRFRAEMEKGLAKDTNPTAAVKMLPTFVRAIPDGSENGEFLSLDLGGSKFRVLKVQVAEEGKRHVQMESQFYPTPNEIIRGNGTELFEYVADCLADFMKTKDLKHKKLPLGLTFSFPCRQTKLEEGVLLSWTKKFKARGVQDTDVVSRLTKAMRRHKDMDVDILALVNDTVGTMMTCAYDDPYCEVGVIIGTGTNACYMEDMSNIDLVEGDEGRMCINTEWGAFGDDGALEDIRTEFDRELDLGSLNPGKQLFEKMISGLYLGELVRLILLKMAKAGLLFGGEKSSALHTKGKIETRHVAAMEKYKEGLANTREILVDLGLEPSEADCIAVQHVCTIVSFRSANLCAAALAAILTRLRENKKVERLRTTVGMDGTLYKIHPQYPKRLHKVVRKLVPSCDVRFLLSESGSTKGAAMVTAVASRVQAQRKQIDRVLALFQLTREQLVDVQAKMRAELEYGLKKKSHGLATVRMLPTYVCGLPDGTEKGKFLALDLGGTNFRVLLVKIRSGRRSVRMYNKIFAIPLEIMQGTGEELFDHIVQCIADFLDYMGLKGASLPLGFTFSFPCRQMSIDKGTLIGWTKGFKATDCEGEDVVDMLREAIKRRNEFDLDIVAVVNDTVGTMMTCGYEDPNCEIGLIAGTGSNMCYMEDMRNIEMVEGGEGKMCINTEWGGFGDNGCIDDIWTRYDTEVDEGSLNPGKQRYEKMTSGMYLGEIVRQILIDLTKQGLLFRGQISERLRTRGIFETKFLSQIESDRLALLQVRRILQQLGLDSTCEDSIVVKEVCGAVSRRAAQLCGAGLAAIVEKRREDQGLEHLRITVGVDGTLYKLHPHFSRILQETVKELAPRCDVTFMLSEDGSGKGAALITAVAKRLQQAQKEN
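test system = in-house recombinant HK5 (HKDC1) enzyme | amount = HKDC1 at 5 µg/mL | control set = DMSO-enzyme wells negative, buffer-substituted wells positive | compound = one dose of 20 µM, 1% DMSO | schedule = reaction time 90 min, room temperature, protected from light | technique = resorufin fluorescence at 613 nm | reagent = glucose with 1 mM ATP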
G6PDH counter-1 – inhibits Leuconostoc G6PDH, flagging false hits in G6PDH-based assays. Purified L. mesenteroides G6PDH, diaphorase/resazurin coupled fluorescence, 45 min. inhibition, % at 5 µM. 0.12% of 200,000 active. AID 1020; in the data active means inhibition above about 50%
TbHK1 inh – T. brucei hexokinase 1 inhibition | recombinant TbHK1, G6PDH-coupled NADH A340 | inhibition, % at 10 µM | 0.11% of 220,000 active;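 active means inhibition of 50% or more in the single-dose primary screen; inactive means inhibition below 50%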
G6PDH counter-2 – Leuconostoc glucose-6-phosphate dehydrogenase inhibition, counter-screen. 7% of 210 active. inhibition, % at 10 µM. shares compounds with TbHK1 inh. purified G6PDH, NADH absorbance, 1 h. AID 2516;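 active means at least 50% inhibition in the glucose-6-phosphate dehydrogenase coupled counterscreen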
TbHK1 rescreen – confirmation of Trypanosoma brucei hexokinase 1 inhibitors. 10% of 210 active. inhibition, % at 10 µM. shares compounds with TbHK1 inh. recombinant TbHK1, G6PDH-coupled NADH A340 absorbance;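 active means inhibition of at least 50% in both of the two screening runs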;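 further: 0% and 100% set by the maximum and minimum signal control wells on each plate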
The depositor's hits bear a star; / = no result shown. An excerpt weighted towards active compounds, which were near 1.3% of everything screened.

SMILES	Diaph act CS	PfGluPho inh	Diaphorase inh	HKDC1 inhibitor	G6PDH counter-1	TbHK1 inh	G6PDH counter-2	TbHK1 rescreen
COc1ccc(NC2=NC3(CCCCC3)N=C(N)N2)cc1	1.1	-13	-5	-9	4	62*	19	13
Cc1ccc(S(=O)(=O)NNC(=S)NC(=O)c2ccc([N+](=O)[O-])cc2)cc1	0.7	-10	27	-25	-14	78*	-26	10
CCOC(=O)N1CCN(c2ccc(S(=O)(=O)N(Cc3ccccc3)Cc3ccccc3)cn2)CC1	0.8	31	20	-5	-41	58*	-46	7
O=C(/C=C/c1ccccc1)NCC(=O)N/N=C/c1cccs1	/	-5	/	-7	/	/	/	/
CCOc1ccc(S(=O)(=O)n2nc(C)cc2C)cc1	/	10	/	-2	/	/	/	/
O=C(O)CCCCC1CCSS1 (stereo not given)	0.9	-14	10	1	7	86*	-39	96*
Cc1cc(N/N=C/c2ccccc2)nc(N2CCOCC2)n1	/	9	/	-3	/	-58	/	/
CCOC(=O)C1=C(CSc2nc(-c3ccncc3)ccc2C#N)OC(N)=C(C#N)C1c1cccnc1 (stereo not given)	0.9	18	6	7	13	-16	/	/
Cc1ccccc1NC(=O)c1ccc([N+](=O)[O-])o1	0.9	17	6	1	2	-3	/	/
C=CCNC(=O)CC(C)C(CCCCC)C(=O)O (stereo not given)	0.9	-5	14	-11	4	50*	-9	3
CN1CSC2=C(C#N)C(c3cccc(OCc4ccccc4)c3)CC(=O)N2C1 (stereo not given)	0.8	92*	17	16	14	-2	/	/
O=C(NNC(=O)c1ccccn1)c1ccc(OC(F)F)cc1	/	-28	/	-10	/	/	/	/
COc1cc(-c2noc(CCC(=O)Nc3cccnc3)n2)cc(OC)c1OC	0.9	1	9	6	1	54*	-9	1
Cc1c(Cl)cccc1N1C(=O)C2ON(c3ccccc3)C(c3cccnc3)C2C1=O (stereo not given)	0.7	-7	32	-1	3	51*	-26	-9
Cc1ccccc1OCC(=O)OCC(=O)Nc1ncc(Cl)c(C)c1Cl	/	12	/	9	/	/	/	/
Cc1cc(NC(=O)c2ccc(Cn3nc(C)c(Br)c3C)o2)no1	0.9	3	10	-9	-2	2	/	/
Cc1ccc(S(=O)(=O)Nc2ccc(O)c(Sc3ncn[nH]3)c2)cc1	0.8	29	20	-5	7	2	/	/
CN(C)c1ccc(C(=S)N2CCOCC2)cc1	0.8	-9	20	-5	18	69*	-20	-30
CC(=O)Nc1ccc(NC(=O)CSc2ccc3nnc(-c4ccccn4)n3n2)cc1	/	17	/	-5	/	/	/	/
Cc1c(NC(=O)CC(=O)Nc2c(C)n(C)n(-c3ccccc3)c2=O)c(=O)n(-c2ccccc2)n1C	0.9	0	10	-7	10	74*	-5	4
COc1ccc(CN2CCN(c3ccccc3OC)CC2)cc1OC	/	-6	/	-8	/	/	/	/
O=S1(=O)N=C(N2CCOCC2)c2ccccc21	1	-16	5	-4	8	57*	-9	-1
c1ccc(Cn2c(-c3ccco3)nc3nc4ccccc4nc32)cc1	0.8	42	19	13	2	16	/	/
CN(C)C(=O)NC1c2ccccc2-c2ccccc21	/	-5	/	-3	/	/	/	/
Cc1ccsc1C(=O)C1CCCN(Cc2cc(F)ccc2-n2cccn2)C1 (stereo not given)	0.8	14	16	-3	8	-3	/	/
SMILES	Diaph act CS	PfGluPho inh	Diaphorase inh	HKDC1 inhibitor	G6PDH counter-1	TbHK1 inh	G6PDH counter-2	TbHK1 rescreen
O=C(OCCN1C(=O)c2ccccc2C1=O)c1cnccn1	0.7	-12	25	-3	3	51*	-13	-1
COc1ccccc1CCNC(=O)CSc1ccc(-c2cccs2)nn1	0.8	12	18	1	6	-5	/	/
COc1ccc(CNC(=O)C2CCN(C(=O)[C@@H](CC(C)C)NC(=O)OC(C)(C)C)CC2)cc1	1	/	4	/	5	56*	-9	1
COC(=O)c1ccc(NC(=O)CN2CCN(S(=O)(=O)c3ccc(Br)cc3)CC2)cc1	/	-6	/	10	/	/	/	/
Cc1ccc(S(=O)(=O)N2[C@@H](c3ccc(C(C)(C)C)cc3)C(C(=O)O)=CC[C@H]2c2ccc(C(C)C)cc2)cc1	/	-59	/	13	/	/	/	/
CCOC(=O)N1CCN(C(=O)C2CCN(S(=O)(=O)N3CCCC3)CC2)CC1	0.9	-10	10	-11	14	58*	-6	5
COc1cc(NC(=O)NCC2CCN(Cc3ccccc3C)CC2)cc(OC)c1OC	/	-6	/	1	/	/	/	/
CCC1(CC)Cc2ccccc2C(=O)N1	/	3	/	-4	/	3	/	/
Cc1sc2nc(CSC(C)C(=O)NC3(C#N)CCCCC3)[nH]c(=O)c2c1C (stereo not given)	/	6	/	7	/	/	/	/
CC(Sc1n[nH]c(=O)n1Cc1ccccc1)C(=O)NCC1CCCO1 (stereo not given)	/	1	/	-6	/	/	/	/
CCN(CC)S(=O)(=O)c1ccc(C(=O)Nc2ncn(Cc3ccccc3)n2)cc1	0.9	-15	10	2	3	64*	-5	2
COC(=O)C1=C(NC(=O)c2ccc(C)c(C)c2)CCS1	0.8	3	22	13	4	57*	1	-1
N#Cc1cc(Sc2ccccn2)c(Sc2ccccn2)cc1C#N	0.8	23	20	1	2	58*	-12	-9
CCCn1c(SCC(=O)Nc2ccccc2CC)nnc1C(C)C	0.9	-18	14	1	-10	65*	3	2
COC(=O)c1[nH]c(=O)c2ccccc2c1OCc1ccccc1	0.7	19	26	0	4	54*	-31	-27
CC1CN(Cc2ccccc2)C(=O)NC1=O (stereo not given)	/	-16	/	-6	/	/	/	/
O=C(NC1CCCCCCC1)c1c(O)c2ccccc2[nH]c1=O	1.1	-13	-13	-1	11	4	/	/
COc1cc(C2C(C#N)=C(N)Oc3cc(N(C)C)ccc32)cc2c1OCO2 (stereo not given)	0.8	7	25	-2	7	59*	-7	-13
COc1ccc(CCNC(=O)C2CCCCC2C(=O)O)cc1OC (stereo not given)	0.9	/	9	/	0	59*	-5	3
CCN(CC)CCCN1C(=O)c2oc3ccccc3c(=O)c2C1c1cccnc1 (stereo not given)	0.9	-9	14	1	0	54*	-17	-10
CCN(CC)S(=O)(=O)c1ccc(C(=O)NCc2n[nH]c(=S)n2Cc2ccccc2)cc1	0.8	20	20	5	4	61*	-12	5
Cc1ccc(S(=O)(=O)NCCC(=O)OCC(=O)NCCc2ccccc2)cc1C	/	-6	/	-1	/	/	/	/
